One data set relates to rat bleomycin model. In words: rat bleomycin model of lung fibrosis. In kind it is in vivo. As to conditions: 60 mg/kg daily oral. The method, boiled down: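 Male CD rats, 6–8 weeks old, given intratracheal bleomycin sulphate 0.9 U/kg or saline 1 mL/kg under isoflurane on day 0. Test compound 60 mg/kg, or water vehicle, by daily oral gavage on days 0–13. Day 14: Giemsa-stained lung sections counted for MCs per lung area. H&E and Masson's trichrome images analysed for parenchymal tissue density (HDFm). Collagen proportion by trichrome image analysis, 5 sections/animal. n=5–9/group; Kruskal-Wallis.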

The subject of data set [1] is CBMCs co-cultured with NHLFs. Kind of data set: CBMC:NHLF co-culture, fibroblast-mediated MC survival and fibroblast numbers. The class given is cell-based, human. As to conditions: 10 nM, day 14. Put shortly:
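CBMCs and normal human lung fibroblasts were cultured alone or co-cultured at 1:1 for up to 21 days. Media lacked SCF and IL-6 and held test compound, DMSO vehicle, anti-SCF (67 nM) or goat IgG isotype (67 nM). At each time point, viability dye plus anti-ckit APC staining; viable ckit+ (MC) and ckit− (fibroblast) cells counted in a fixed volume by flow cytometry. Day-14 % inhibition vs isotype/vehicle; 3 experiments, 2 MC donors.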

The next data set deals with CCL2 release from CBMCs. Kind of data set: rhSCF-induced CCL2 release from MCs. In kind it is cell-based. The conditions noted are these: Homo sapiens, 72 h, read-out: IC50, inhibition of CCL2 release. Put shortly: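 CBMCs stimulated 3 days with 4 nM rhSCF together with test compound, DMSO vehicle, anti-SCF pAb (positive control) or goat IgG isotype. CCL2 in culture supernatants quantified by MesoScale Discovery electrochemiluminescence. Mean (SE) of 3 separate experiments.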

For data set [2] the following is noted: read-out: maximum plasma concentration achieved at steady state (cmax); 150 mg twice daily dosing; cited from earlier work.
For a further data set, the target named is ckit (Homo sapiens, UniProt P10721). Kind of data set: rhSCF-mediated ckit phosphorylation in CBMCs. In kind it is cell-based. As to conditions: 4 nM rhSCF, 10 min stimulation.
ckit, sequence (P10721 26-976): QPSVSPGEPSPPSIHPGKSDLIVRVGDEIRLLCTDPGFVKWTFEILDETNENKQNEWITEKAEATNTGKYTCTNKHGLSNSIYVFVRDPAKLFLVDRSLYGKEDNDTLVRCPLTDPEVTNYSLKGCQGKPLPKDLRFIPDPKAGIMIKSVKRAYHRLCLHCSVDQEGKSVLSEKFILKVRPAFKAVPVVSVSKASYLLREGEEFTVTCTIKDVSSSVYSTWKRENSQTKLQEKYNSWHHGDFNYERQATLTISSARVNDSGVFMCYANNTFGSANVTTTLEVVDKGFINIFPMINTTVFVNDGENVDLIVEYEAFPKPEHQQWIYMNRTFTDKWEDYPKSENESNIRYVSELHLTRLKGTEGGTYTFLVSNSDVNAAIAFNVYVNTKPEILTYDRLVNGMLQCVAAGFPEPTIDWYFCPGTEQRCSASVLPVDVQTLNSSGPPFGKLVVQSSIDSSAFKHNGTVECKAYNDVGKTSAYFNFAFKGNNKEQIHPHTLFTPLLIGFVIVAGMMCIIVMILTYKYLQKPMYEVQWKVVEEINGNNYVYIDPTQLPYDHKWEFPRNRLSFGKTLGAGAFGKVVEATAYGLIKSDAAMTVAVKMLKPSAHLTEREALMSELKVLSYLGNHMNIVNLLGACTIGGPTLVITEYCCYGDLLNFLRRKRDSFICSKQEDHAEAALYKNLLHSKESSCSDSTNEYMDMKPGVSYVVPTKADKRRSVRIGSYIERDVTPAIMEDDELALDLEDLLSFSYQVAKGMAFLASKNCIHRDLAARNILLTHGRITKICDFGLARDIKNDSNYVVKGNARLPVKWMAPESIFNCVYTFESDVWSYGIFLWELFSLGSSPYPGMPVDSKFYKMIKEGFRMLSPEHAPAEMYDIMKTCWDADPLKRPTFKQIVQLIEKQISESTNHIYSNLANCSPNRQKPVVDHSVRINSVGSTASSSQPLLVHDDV
For data set [3], the system named is cord blood-derived mast cells (CBMCs). Kind of data set: recombinant SCF-mediated CBMC survival. In kind it is cell-based, human. As to conditions: 4 nM rhSCF, 7 days. The method, boiled down: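 Cord blood–derived MCs, differentiated from CD133+ precursors, cultured 7 days with 4 nM rhSCF plus test compound or DMSO vehicle. Then stained with viability dye and anti-ckit APC; viable ckit-positive MCs in a fixed volume counted by flow cytometry and compared with control. Mean (SE) of three separate experiments.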

The test system of data set [4] is normal human lung fibroblasts (NHLFs). Kind of data set: bFGF-induced fibroblast proliferation. The class given is cell-based. The conditions noted are these: 100pM bFGF, 48 hours. The method, boiled down:
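Normal human lung fibroblasts stimulated 48 h with recombinant human bFGF (100pM) plus test compound or DMSO vehicle. Proliferation measured by 3H-thymidine incorporation (counts per minute). Mean (SE) of three separate experiments.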

Structures are written as SMILES. “Also recorded” adds a separate entry of the source.

Regarding `COC(=O)c1ccc2c(c1)NC(=O)/C2=C(\Nc1ccc(N(C)C(=O)CN2CCN(C)CC2)cc1)c1ccccc1` [nintedanib], the “effect on bleomycin-induced increase in lung MCs (number per area lung)” value with rat bleomycin model (day 0-13, read-out day 14, 60 mg/kg) was “ablated; also recorded: inhibited”. Also, in the data set with rat bleomycin model (day 14), the “effect on collagen (col1a1) mRNA expression in lung” value is reported as “no significant effect” and the “effect on fibronectin (fn1) mRNA expression in lung” value is given as “no significant effect”. In the data set with rat bleomycin model (day 14, 60 mg/kg), the “effect on collagen content by Masson's trichrome (MTC)” value is on record as “trend towards decreased collagen; also recorded: not statistically significant”; the “effect on histamine levels in lung homogenates” value is “reduction in the levels of histamine in lung homogenates, although this did not reach statistical significance”; the “effect on lung hydroxyproline levels” value is reported as “no significant effect”. Moreover, the “effect on high tissue density frequency (HDFm) in lung parenchyma” value with rat bleomycin model (day 14, vs bleomycin vehicle control, 60 mg/kg) is given as “significantly decreased; also recorded: inhibited”. Also, the “effect on fibroblast-mediated MC survival (in words)” value in data set [1] was “inhibited survival”. Moreover, the IC50 with CCL2 release from CBMCs came out at 12.2 nM. Further, the Cmax in data set [2] was 70 nM. In addition, at ckit, the “extent of inhibition of ckit phosphorylation (in words)” value is “fully inhibited”.

With `Cc1ccc(=O)n(-c2ccccc2)c1` [pirfenidone], in data set [3], the “effect on rhSCF-mediated MC survival (in words)” value was “no impact”. Further, in data set [4], the “effect on bFGF-mediated fibroblast proliferation (in words)” value is listed as “no impact”.

One may read the IC50 as the concentration that inhibits the measured activity by half.
